Rows were chosen to be rich in hits. Some 3% of all compounds tested hit in one or more screens of this group.
Pemphigus Ab inh = blocks pemphigus antibody binding to human desmoglein-3. DSG3-coupled beads, scFv-anti-DSG3-GFP binding, flow cytometry; hits give low values. AID 588358. hit rate 0.48% among 310,000. P32926. binding (percent of control), % at 10 µM;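 active = binding more than 3 SD below its plate's average and above zero; inconclusive = below that plate limit but binding exactly zero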;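 also: hits lower antibody fragment binding to DSG3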
Target sequence (P32926 whole entry, looked up, the tested form may be a part): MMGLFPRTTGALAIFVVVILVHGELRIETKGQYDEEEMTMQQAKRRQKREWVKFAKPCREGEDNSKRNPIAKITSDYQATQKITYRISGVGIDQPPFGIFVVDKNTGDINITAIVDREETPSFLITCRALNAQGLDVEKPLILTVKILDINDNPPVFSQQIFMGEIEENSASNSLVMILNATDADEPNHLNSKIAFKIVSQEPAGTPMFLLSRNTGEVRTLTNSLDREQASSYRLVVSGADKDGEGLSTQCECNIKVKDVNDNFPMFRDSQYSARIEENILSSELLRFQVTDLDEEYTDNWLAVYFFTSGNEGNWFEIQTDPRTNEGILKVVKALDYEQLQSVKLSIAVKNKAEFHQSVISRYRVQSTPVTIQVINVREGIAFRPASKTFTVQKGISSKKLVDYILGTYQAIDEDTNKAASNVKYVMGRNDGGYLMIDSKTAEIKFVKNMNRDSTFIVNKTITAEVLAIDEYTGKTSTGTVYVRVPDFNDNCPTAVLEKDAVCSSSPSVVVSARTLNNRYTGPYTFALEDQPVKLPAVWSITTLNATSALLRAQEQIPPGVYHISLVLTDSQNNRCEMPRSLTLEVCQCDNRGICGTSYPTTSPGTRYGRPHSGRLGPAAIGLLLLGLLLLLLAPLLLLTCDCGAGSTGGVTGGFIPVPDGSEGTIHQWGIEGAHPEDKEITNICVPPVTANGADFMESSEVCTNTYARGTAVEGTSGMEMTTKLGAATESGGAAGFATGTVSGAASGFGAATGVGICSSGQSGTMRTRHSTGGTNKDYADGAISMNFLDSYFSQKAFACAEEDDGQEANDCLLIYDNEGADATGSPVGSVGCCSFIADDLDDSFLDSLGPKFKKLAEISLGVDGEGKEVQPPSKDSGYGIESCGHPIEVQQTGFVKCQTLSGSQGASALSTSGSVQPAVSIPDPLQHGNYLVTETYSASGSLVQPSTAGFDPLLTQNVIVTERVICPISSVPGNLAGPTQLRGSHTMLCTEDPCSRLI
Cardio protect = protects H9c2 cardiomyocytes from peroxide injury; H2O2 injury protection, ATPLite, 2 h; protection from H2O2 cell death, % at 20 µM; hit rate 0.63% among 360,000; AID 588492;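 active = compounds giving at least 50% protection of heart cells from peroxide-induced death in the single-dose screen, raw or plate-pattern-corrected value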;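 also: 0% = DMSO wells with peroxide and 100% = DMSO wells without peroxide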
Myeloid diff MLP = promotes myeloid progenitor differentiation; ER-HoxA9 myeloid progenitors, lysozyme-GFP differentiation, flow cytometry; calls only at 10 µM; hit rate 1% among 360,000;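 active = normalized GFP-positive differentiation at or above the plate's own cutoff, the solvent-only control mean plus 3 SD; inconclusive = no clear call, values can overlap the other calls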;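 also: cells exposed to compound for four days before flow analysis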
Granule exo inh = blocks lytic granule exocytosis; hit rate 0.66% among 360,000; inhibition, % at 10 µM; AID 651702; TALL-104 LAMP-1 surface exposure, flow cytometry; cells stimulated with thapsigargin and PMA;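 active = inhibition above about 55%, limit read from the data; inconclusive = no clear call, values can overlap the other calls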
HNF4A DNA FP = change in binding of human HNF4 alpha to DNA; P41235; HNF4a-FITC DNA binding, fluorescence polarization, 1 h; activity change, % at 10 µM; hit rate 0.3% among 360,000; AID 1224865; in the data active = activity change above about 30%, passing the limit was not always enough
SENP1 inh = inhibitors of human SENP1 SUMO protease catalytic domain; Q9P0U3; recombinant SENP1 catalytic domain, CyPet-SUMO1-YPet FRET cleavage; inhibition, % at 10 µM; hit rate 0.21% among 360,000;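 active = inhibition at least 30% at 10 µM, raw YFP signal under a set limit, fluorescence ratio 0.5 to 1.5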;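 also: 0% = enzyme with DMSO and 100% = no enzyme wells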
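system = hSENP1 catalytic domain, recombinant | reagent = SFCypet-SUMO1-SFYpet substrate at 25 nM | doses = one dose per compound, 10 µM, 0.5% DMSO | incubation = enzyme reaction for 50 min at room temperature, dark | measured by = FRET, CFP and YFP emission | controls = no-enzyme low, enzyme-DMSO high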
* hit, by the source's call; i = inactive; u = inconclusive; x = not tested or not shown; + = active, no number; ! = a repeat was not active.

SMILES	Pemphigus Ab inh	Cardio protect	Myeloid diff MLP	Granule exo inh	HNF4A DNA FP	SENP1 inh
CCCCn1c(NC(=O)c2ccc(Br)o2)c(C(=O)OCC)c2nc3ccccc3nc21	80.8	-3.4	+	-0.9	0.1	-28.2
O=C1NC(=S)N(c2ccccc2F)C(=O)/C1=C\c1cccs1	98.9	-13.6	i	75.7*	-2.0	-26.8
CN(C(=O)Cc1ccc2c(c1)OCO2)C1CCCN(Cc2ccccc2F)C1 (stereo not given)	116.8	-2.0	i	-4.6	-1.6	3.7
CN1C(=O)C(=Cc2ccc(N3CCCCCC3)o2)C(=O)N(C)C1=S	x	-28.4	+	-0.4	148.5	97.0
O=C1NC(=S)SC1=Cc1ccc(N(CCCl)CCCl)cc1	96.8	-19.4	+	10.8	195.2	-29.6
C[N+]12CCC(CC1)C(C(O)(c1cccc(Cl)c1)c1cccc(Cl)c1)C2 (stereo not given)	82.2*	2.9	i	-6.3	5.6	1.1
Fc1cccc(CNCCc2c[nH]c3ccccc23)c1	111.8	-5.3	i	6.9	0.4	-1.9
Cc1cccc(N2C(=O)/C(=C/c3ccc(N4CCN(C)CC4)o3)C(=O)NC2=S)c1C	151.0	1.3	i	4.2	84.2*	33.9*
COc1ccc(C(c2nnnn2C2CCCCC2)N2CCC3(CC2)C(=O)NCN3c2ccccc2)cc1 (stereo not given)	x	13.1	i	1.3	-3.7	0.3
O=c1[nH]c(CN2CC=C(c3ccccc3)CC2)nc2cc(C(F)(F)F)ccc12	112.0	1.1	+	1.9	22.5	-25.5
CCN(CC)C(=O)c1ccc(NC(=O)CNC(C)c2cccc3ccccc23)cc1 (stereo not given)	110.5	-2.3	i	12.6	0.1	2.4
COC(=O)C1=C(c2cc3ccccc3s2)C[C@@H]2CC[C@H]1N2C(=O)NC1CC1	99.4	-2.5	i	-3.6	0.2	2.7
O=C(NC1(C(F)(F)F)Oc2ccc(Cl)cc2O1)N1CCC2(CC1)OCCO2 (stereo not given)	99.5	77.9*	i	-2.1	1.4	1.3
Cc1ccc(S(=O)(=O)N2Cc3cnnn3-c3ccccc3C2C#N)cc1 (stereo not given)	94.3	4.3	+	-1.6	1.1	0.7
CCC(=NCCCN(CC)CC)c1c(O)n(-c2ccccc2)c(=O)[nH]c1=O	96.5	1.6	i	-0.9	-2.6	2.3
Cc1cc(C)cc(NC2=NCCCS2)c1	116.2	5.8	i	-2.0	2.8	0.6
CN1/C(=C\C=C2C(=O)NC(=S)NC2=O)C(C)(C)c2ccccc21	134.2	2.5	+	-1.2	60.1	-6.3
CC1CN1P(=O)(Oc1ccccc1)N1CC1C (stereo not given)	94.5	-1.9	i	2.3	-1.4	-10.1
CCOC(=O)CNC(=O)N1Cc2ccccc2-n2nncc2C1	103.6	1.7	+	0.5	-1.7	1.0
CCCCn1c(NS(=O)(=O)c2ccccc2)c(C(=O)OCC)c2nc3ccccc3nc21	106.8	-9.7	i	3.6	1.2	-27.5
CCN(CC)P(=O)(NC(=O)C(Cl)(Cl)Cl)N(CC)CC.[Cl-].[Cl-].[Cl-].[Nd+3]	97.4	-6.1	i	1.5	53.0*!	1.4
Cc1ccc2c(c1Cl)NC(C(=O)O)C1CC(Sc3ccccc3[N+](=O)[O-])C(Cl)C21 (stereo not given)	40.5*	4.1	i	-0.1	-24.6	-1.4
CC1CCCC(C2(O)C(=O)Nc3ccccc32)C1=O (stereo not given)	x	8.8	i	-0.7	-0.8	1.5
CCOC(=O)[C@]12Cc3cc(OC)ccc3[C@H]1N(C)C(=O)c1ccccc12	x	x	i	-0.4	-1.5	1.1
CCc1ccccc1N1C(=O)/C(=C/c2ccc(N3CCN(C)CC3)o2)C(=O)NC1=S	128.5	7.4	i	0.0	54.8*	42.6*
SMILES	Pemphigus Ab inh	Cardio protect	Myeloid diff MLP	Granule exo inh	HNF4A DNA FP	SENP1 inh
Cc1ccccc1N1C(=O)NC(=O)/C(=C/c2ccc(N3CCOCC3)o2)C1=O	113.0	-3.5	i	1.4	107.9*	-6.4
C1CCC2CCCCC2C1 (stereo not given)	98.3	1.1	i	7.3	0.3	1.0
O=c1[nH]c(CN2CC=C(c3ccccc3)CC2)nc2scc(-c3ccccc3)c12	107.6	3.0	+	3.6	21.5	-37.9
O=c1[nH]c(O)c(C=Nc2cccc(F)c2)c(=O)[nH]1	100.8	-3.6	i	-5.5	0.5	0.5
CCN(CC)C(=O)c1ccc2c(c1)C1C(Cl)C(Sc3ccccc3[N+](=O)[O-])CC1C(C(=O)O)N2 (stereo not given)	87.4	12.5	i	-2.3	-36.6	-7.1
CCCCn1c(O)c(C(=O)/C=C/c2c[nH]c3ccccc23)c(=O)[nH]c1=O	x	3.8	+	-3.4	149.7	-31.4
CCCCCc1nc2c(c(=O)c3ccccc3n2C)c(=O)n1C1CCCCCC1	113.9	-21.6	+	4.2	7.9	-13.8
N#Cc1c(/N=C/c2ccc(O)cc2O)sc2c1C1CCN2CC1	104.8	4.5	i	2.1	40.4*	-83.2
CN1CCc2cc3c(c4c2C1Cc1ccccc1-4)OCO3 (stereo not given)	103.0	-12.9	i	80.3*	-50.0	-26.6
CCOC(=O)Cc1csc(NC(=O)c2c(O)c3ccccc3n(CCC(C)C)c2=O)n1	85.9	-2.9	u	-2.3	-0.3	2.5
CC(C)c1ccc(C2NCc3ccccc3-n3cccc32)cc1 (stereo not given)	119.5	-14.1	i	38.9	0.3	-1.4
Cn1cccc1/C=C1/C(=O)NC(=S)N(Cc2ccc(F)cc2)C1=O	70.4*	-5.3	i	57.9*	-26.0	-15.7
CCOC(=O)[C@]12Cc3cc(Cl)ccc3[C@H]1N(Cc1ccccc1)C(=O)c1cc(OC)ccc12	x	x	i	13.8	-1.6	-0.8
CCOC(=O)CNC(=O)N1Cc2cc(N3CCOCC3)ccc2-n2nncc2C1	x	8.9	i	-1.9	-2.0	0.7
Cc1ccc2c(CN3CC=C(c4ccccc4)CC3)cc(=O)oc2c1C	98.1	3.3	i	-3.1	-0.2	-26.5
NC1C2CN3CCN(C2)CC1(c1ccccc1)C3 (stereo not given)	92.2	5.3	i	-8.8	75.1*	0.0
O=C(O)CCCc1ccc(N(CCCl)CCCl)cc1	101.5	-2.7	i	2.2	-0.4	-3.9
CCOC(=O)CC1=C(C(=O)OCC)C2(C(=O)N1CC(=O)OC)C(C#N)=C(N)Oc1ccccc12 (stereo not given)	105.4	0.6	i	0.6	-0.9	0.5
CC(C)N1CC=C(c2c[nH]c3ccccc23)CC1	104.6	-1.3	+	-1.6	3.0	-8.0
